ChEMBL document CHEMBL4732269, “Design, Synthesis, and Biological Evaluation of Imidazopyridines as PD-1/PD-L1 Antagonists” (ACS Med Chem Lett, 2021)
Calls of active or inactive are those of the source. The calls are words filed in the database; no cut-off is given here.

How the values were obtained:
Type in all cases: protein-complex assay
[1] = target: T1, Programmed cell death protein 1/Programmed cell death 1 ligand 1 (Homo sapiens, UniProt Q9NZQ7); experiment: Antagonist activity at PD1/PD-L1 (unknown origin) assessed as disruption of PD-1/PD-L1 complex by measuring PD-L1 dimerization measured after 2 hrs by HTRF assay
T1 sequence (Q15116 whole entry): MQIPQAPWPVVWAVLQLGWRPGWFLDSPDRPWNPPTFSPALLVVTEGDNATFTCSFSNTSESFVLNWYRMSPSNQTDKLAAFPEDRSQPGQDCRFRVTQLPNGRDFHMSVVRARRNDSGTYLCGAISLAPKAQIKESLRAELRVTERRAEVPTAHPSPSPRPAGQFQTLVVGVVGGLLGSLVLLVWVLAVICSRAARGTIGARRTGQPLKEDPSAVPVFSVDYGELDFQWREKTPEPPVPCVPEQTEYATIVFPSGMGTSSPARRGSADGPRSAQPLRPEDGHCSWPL
T1 sequence (Q9NZQ7 whole entry): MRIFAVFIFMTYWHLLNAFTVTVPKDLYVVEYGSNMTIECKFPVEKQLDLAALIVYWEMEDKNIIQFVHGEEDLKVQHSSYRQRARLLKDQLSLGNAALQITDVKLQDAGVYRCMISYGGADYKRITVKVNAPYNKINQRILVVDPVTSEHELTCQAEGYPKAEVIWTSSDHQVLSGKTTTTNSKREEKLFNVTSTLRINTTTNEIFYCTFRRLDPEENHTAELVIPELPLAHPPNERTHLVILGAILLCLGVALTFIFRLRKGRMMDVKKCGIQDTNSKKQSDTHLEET
Outline: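 PD-1/PD-L1 binding measured by HTRF with a commercial kit following the kit protocol, at 20 μL final volume. Each compound was run as its own dilution series, and plates were incubated 2 h at RT before the TR-FRET read. Signals were background-subtracted on the negative control and normalized to the positive control. Averaged data were fitted with a normalized Hill equation to give the IC50.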

[2] = target: T2, Programmed cell death protein 1/Programmed cell death 1 ligand 1 (Homo sapiens, UniProt Q15116+Q9NZQ7); experiment: Antagonist activity at PD1/PD-L1 (unknown origin) assessed as disruption of PD-1/PD-L1 complex by measuring PD-L1 dimerization at 50 uM measured after 2 hrs by HTRF assay
T2 sequence (Q15116 whole entry): as the sequence (Q15116 whole entry) above
T2 sequence (Q9NZQ7 whole entry): as the sequence (Q9NZQ7 whole entry) above

[3] = target: T2, Programmed cell death protein 1/Programmed cell death 1 ligand 1; experiment: Antagonist activity at PD1/PD-L1 (unknown origin) assessed as disruption of PD-1/PD-L1 complex by measuring PD-L1 dimerization by 1H-NMR analysis; settings: filed as antagonist
Outline: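 PD-L1 was expressed in E. coli BL21 (DE3) as inclusion bodies, then refolded by drop-wise dilution into 0.1 M Tris pH 8.0, 1 M L-Arg HCl, 2 mM EDTA, and 0.25 mM each of oxidized and reduced glutathione. It was dialyzed against 10 mM Tris pH 8.0 with 20 mM NaCl. Final size-exclusion chromatography was run in PBS pH 7.4 for NMR.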

[4] = target: T2, Programmed cell death protein 1/Programmed cell death 1 ligand 1; experiment: Antagonist activity at human PD1/PD-L1
[5] = target: T2, Programmed cell death protein 1/Programmed cell death 1 ligand 1; experiment: Antagonist activity at PD1/PD-L1 (unknown origin)
[6] = target: T1, Programmed cell death protein 1/Programmed cell death 1 ligand 1; experiment: Antagonist activity at human PD1/PD-L1 preincubated with PD-L1 for 1 hr followed by incubation with PD1 for 1 hr by ELISA

| SMILES | IC50 [1] [µM] | Activity ([2]; filed as antagonist) | Activity [2] | also measured |
| --- | --- | --- | --- | --- |
| Cc1c(COc2ccc3nc(CN)c(NCCc4ccccc4)n3c2)cccc1-c1ccccc1 | 16.8 | Active |  | Activity [3]: Active |
| Cc1c(COc2ccc3nc(CN)c(NCc4cccc(C#N)c4)n3c2)cccc1-c1ccc(F)cc1 |  |  | inactive |  |
| Cc1c(COc2ccc3nc(CN)c(NCc4cccc(-c5nn[nH]n5)c4)n3c2)cccc1-c1ccc(F)cc1 |  |  | inactive |  |
| Cc1c(COc2ccc3nc([C@H](N)CO)c(NCc4ccccc4)n3c2)cccc1-c1ccccc1 |  |  | inactive |  |
| Cc1cc2nc(CN)c(NCc3ccccc3)n2cc1OCc1cccc(-c2ccc3c(c2)OCCO3)c1C | 1.83 | Active |  |  |
| Cc1c(Oc2ccc3nc(CN)c(NCc4ccccc4)n3c2)cccc1-c1ccccc1 |  | Active |  | Activity [3]: Active |
| Cc1c(COc2ccc3nc(CN)c(NC(C)c4ccccc4)n3c2)cccc1-c1ccccc1 (stereo not drawn) | 9.33 | Active |  | Activity [3]: Active |
| Cc1c(-c2ccccc2)cccc1-c1nc2c(s1)CNCC2 |  |  |  | IC50 [4]: ≤ 0.1 µM |
| CC(O)C(NC(=O)NC(CC(N)=O)c1nc(C(N)CO)no1)C(=O)O (stereo not drawn) |  |  |  | IC50 [5]: 5000 µM |
| N#Cc1cncc(COc2cc(O[C@H]3CCc4c(-c5ccccc5F)cccc43)c(Cl)cc2CN2CC[C@@H](O)C2)c1 |  |  |  | IC50 [6]: < 0.1 µM |
| Cc1c(COc2ccc3nc(CN)c(NCCc4ccccc4)n3c2)cccc1-c1ccc(F)cc1 |  |  | inactive |  |
| Cc1c(COc2ccc3nc(CN)c(NCc4ccccc4)n3c2)cccc1-c1ccccc1 | 10.2 | Active |  | Activity [3]: Active |
| Cc1c(COc2ccc3nc(CN)c(NCc4ccccc4)n3c2)cccc1-c1ccc2c(c1)OCCO2 | 22.9 | Active |  |  |
| Cc1c(COc2ccc3nc([C@@H](N)CO)c(NCc4ccccc4)n3c2)cccc1-c1ccccc1 |  |  | inactive |  |
